Experimental data: ChEMBL document CHEMBL4622973, “Discovery of Potent Small-Molecule SIRT6 Activators: Structure-Activity Relationship and Anti-Pancreatic Ductal Adenocarcinoma Activity” (J Med Chem, 2020)
The source made the active and inactive calls. The calls are words filed in the database; no cut-off is given here.

How the values were obtained:
[1] = molecular target: T1, NAD-dependent protein deacylase sirtuin-6 (Homo sapiens, UniProt Q8N6T7); assay: Activation of N-terminal his-tagged human SIRT6 expressed in Escherichia coli M15 [pREP4] assessed as increase in deacetylation activity incubated for 2 hrs using Ac-RYQK(Myr)-AMC substrate by FDL assay relative to control
[2] = molecular target: T1, NAD-dependent protein deacylase sirtuin-6; assay: Binding affinity to N-terminal his-tagged human SIRT6 expressed in Escherichia coli M15 [pREP4] assessed as change in melting temperature at 20 uM by SYPRO orange dye based DSF assay
Bel-7402 = assay: Antiproliferative activity against human Bel7402 cells assessed as reduction in cell viability incubated for 72 hrs by MTT assay; assay type: functional, cell-based
SW-620 = assay: Antiproliferative activity against human SW620 cells assessed as reduction in cell viability incubated for 72 hrs by MTT assay; assay type: functional, cell-based
NCI-H526 = assay: Antiproliferative activity against human NCI-H526 cells assessed as reduction in cell viability incubated for 72 hrs by MTT assay; assay type: functional, cell-based
NCI-H1975 = assay: Antiproliferative activity against human NCI-H1975 cells assessed as reduction in cell viability incubated for 72 hrs by MTT assay; assay type: functional, cell-based
BXPC-3 = assay: Inhibition of colony formation in human BxPC3 cells incubated for 9 to 18 days by crystal violet staining based assay; assay type: functional, cell-based
Method in brief: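 Cells are seeded per well at the line-specific density: BXPC-3 750, PANC-1 500, AsPC-1 2200, MIAPaCa-2 500. Compound at several concentrations is added after 24 h. Incubation runs 9–18 days (BXPC-3 18 days, PANC-1 14 days). Cells are then fixed with 4% paraformaldehyde and stained with crystal violet, and colonies of more than 50 cells are counted.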

PANC-1 [3] = assay: Induction of apoptosis in human PANC1 cells incubated for 48 hrs by propidium iodide and Annexin V-FITC staining based flow cytometry; assay type: functional, cell-based
Method in brief: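 PANC-1 and BXPC-3 cells seeded in 6-well plates and treated with a concentration series for 48 h. Stained with Annexin V-FITC and propidium iodide for 10 min in the dark. Annexin V+ populations measured by flow cytometry.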

PANC-1 [4] = assay: Inhibition of cell migration of human PANC1 cells at 10 umol/L incubated for 24 hrs by inverted microscopy relative to control; assay type: functional; settings: PANC-1, 24 h
Method in brief: (§1)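 PDAC cells are grown to a confluent monolayer at 37 °C in 5% CO2. The monolayer is scratched with a 200 μL pipette tip to make a gap of constant width, then washed with PBS. Cells are exposed to a range of compound concentrations. They are imaged by inverted microscope after 24 h. Migrated cells are counted by hand, and inhibition is expressed relative to untreated wells (100%).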

ASPC1 = assay: Inhibition of cell migration of human AsPC1 cells at 10 umol/L incubated for 24 hrs by inverted microscopy relative to control; assay type: functional; settings: ASPC1, 24 h; method in brief: as §1
[5] = molecular target: T1, NAD-dependent protein deacylase sirtuin-6; assay: Binding affinity to SIRT6 in human PANC1 cells assessed as protection of SIRT6 protein from temperature-dependent degradation at 25 uM incubated for 72 hrs by CETSA; assay type: cell-based; settings: PANC-1
Method in brief: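 Cells treated with compound (25 μM) or DMSO for 72 h, washed, resuspended in PBS with protease inhibitor cocktail, split into aliquots heated 3 min at a temperature gradient. Lysed by three freeze–thaw cycles, centrifuged at 4 °C for 15 min; soluble SIRT6 in supernatant detected by western blot. Triplicate.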

[6] = molecular target: T1, NAD-dependent protein deacylase sirtuin-6; assay: […] in human PANC1 cells assessed as reduction in H3K9ac levels incubated for 72 hrs by Western blot analysis; assay type: cell-based; settings: PANC-1
Method in brief: (§2)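 Cells incubated 72 h with various compound concentrations; whole-cell RIPA lysates with protease inhibitors, BCA-normalised, separated on 12% SDS-PAGE, transferred to PVDF, blocked in 5% milk or BSA. Probed 10 h at 4 °C with antibodies to SIRT6, acetyl-H3K9/K18/K56, total H3, Lin28b, Myc, IGF2BP3, β-actin; HRP secondary, chemiluminescent detection.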

[7] = molecular target: T1, NAD-dependent protein deacylase sirtuin-6; assay: […] in human BxPC3 cells assessed as reduction in H3K9ac levels incubated for 72 hrs by Western blot analysis; assay type: cell-based; settings: BXPC-3; method in brief: as §2
[8] = molecular target: T1, NAD-dependent protein deacylase sirtuin-6; assay: […] in human BxPC3 cells assessed as reduction in H3K18ac levels incubated for 72 hrs by Western blot analysis; assay type: cell-based; settings: BXPC-3; method in brief: as §2
PANC-1 [9] = assay: Antitumor activity against human PANC1 cells xenografted in BALB/c nude mouse assessed as inhibition of tumor growth at 150 mg/kg/day, po for 30 days relative to control; assay type: functional; settings: PANC-1, po, 720 h, read-out: TGI
Method in brief: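 Female BALB/c nude mice, 6-8 weeks old, injected subcutaneously in the right flank with 5×10^6–1×10^7 PANC-1 cells. At 130-150 mm³, mice randomized into 4 groups (n = 6) and dosed orally once daily for 30 days against vehicle. Tumor volume followed over time. Inhibition rate assessed against control.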

[10] = molecular target: T1, NAD-dependent protein deacylase sirtuin-6; assay: In-vivo activation of SIRT6 in BALB/c nude mouse xenografted with human PANC1 cells assessed as reduction in H3K9Ac expression at 150 mg/kg/day, po for 30 days by IHC analysis; assay type: functional, organism-based; settings: PANC-1
Method in brief: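 Female BALB/c nude mice (6–8 weeks) bearing subcutaneous PANC-1 xenografts (5×10⁶–1×10⁷ cells, right flank), randomised at 130–150 mm³ tumours; oral dosing daily for 30 days versus vehicle (n=6). Tumour tissue stained by immunohistochemistry.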

[11] = Volume of distribution at steady state in Sprague-Dawley rat at 2 mg/kg, iv after 0.25 to 24 hrs by LC-MS/MS analysis; assay type: ADME, organism-based; settings: in vivo
Method in brief: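 Male Sprague-Dawley rats, 6–8 weeks old, received a single dose of 10 mg/kg p.o. or 2 mg/kg i.v. The vehicle was 5% DMSO, 10% Solutol and 85% saline at pH 7. Blood was taken by cardiac puncture at 0.083–24 h (p.o.) or 0.25–24 h (i.v.), and plasma was measured by LC-MS/MS. Values are mean ± SD, n = 3.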

Histone deacetylase 3 = Histone deacetylase 3 (Homo sapiens, UniProt O15379); assay: Inhibition of HDAC3 (unknown origin) by FDL assay
Method in brief: (§3)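 Selectivity testing by FDL assay at concentrations up to 200 µM. SIRT1-2 assays run by an outside contract provider. Values reported as IC50.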

Histone deacetylase 5 = Histone deacetylase 5 (Homo sapiens, UniProt Q9UQL6); assay: Inhibition of HDAC5 (unknown origin) by FDL assay; method in brief: as §3
Histone deacetylase 11 = Histone deacetylase 11 (Homo sapiens, UniProt Q96DB2); assay: Inhibition of HDAC11 (unknown origin) by FDL assay; method in brief: as §3
[12] = molecular target: T1, NAD-dependent protein deacylase sirtuin-6; assay: Activation of N-terminal his-tagged human SIRT6 expressed in Escherichia coli M15 [pREP4] assessed as increase in deacetylation activity incubated for 2 hrs using Ac-RYQK(Ac)-AMC substrate by HPLC analysis

T1 sequence (Q8N6T7 whole entry): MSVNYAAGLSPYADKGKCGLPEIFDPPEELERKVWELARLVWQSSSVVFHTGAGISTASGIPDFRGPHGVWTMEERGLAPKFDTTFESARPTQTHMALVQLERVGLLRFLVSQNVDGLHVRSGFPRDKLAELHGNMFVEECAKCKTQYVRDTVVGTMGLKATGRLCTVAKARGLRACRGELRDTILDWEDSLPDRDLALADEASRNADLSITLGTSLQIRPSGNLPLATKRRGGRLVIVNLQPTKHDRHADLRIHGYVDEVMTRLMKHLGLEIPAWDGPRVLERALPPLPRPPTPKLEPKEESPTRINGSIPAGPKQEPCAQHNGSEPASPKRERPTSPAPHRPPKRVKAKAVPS
Histone deacetylase 11, sequence (Q96DB2 whole entry): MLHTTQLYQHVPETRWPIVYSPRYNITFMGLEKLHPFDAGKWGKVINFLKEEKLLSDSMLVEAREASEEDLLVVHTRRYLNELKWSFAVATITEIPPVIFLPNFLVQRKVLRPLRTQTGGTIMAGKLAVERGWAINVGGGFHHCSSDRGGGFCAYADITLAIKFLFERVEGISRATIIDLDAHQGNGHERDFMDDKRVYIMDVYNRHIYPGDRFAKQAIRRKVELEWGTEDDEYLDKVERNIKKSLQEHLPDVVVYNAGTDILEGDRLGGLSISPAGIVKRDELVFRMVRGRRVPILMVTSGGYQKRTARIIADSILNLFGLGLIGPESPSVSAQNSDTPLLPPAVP
Histone deacetylase 3, sequence (O15379 whole entry): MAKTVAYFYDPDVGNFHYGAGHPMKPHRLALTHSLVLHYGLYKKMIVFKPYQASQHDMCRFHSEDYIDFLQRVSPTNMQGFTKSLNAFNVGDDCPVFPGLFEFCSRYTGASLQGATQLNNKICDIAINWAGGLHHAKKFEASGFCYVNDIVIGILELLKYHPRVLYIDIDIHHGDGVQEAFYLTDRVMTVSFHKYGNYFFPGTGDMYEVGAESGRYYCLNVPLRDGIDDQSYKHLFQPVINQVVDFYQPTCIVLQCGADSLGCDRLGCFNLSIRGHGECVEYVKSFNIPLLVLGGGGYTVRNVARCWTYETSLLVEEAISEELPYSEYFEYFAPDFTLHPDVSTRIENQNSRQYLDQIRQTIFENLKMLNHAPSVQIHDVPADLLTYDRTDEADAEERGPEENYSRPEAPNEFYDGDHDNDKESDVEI
Histone deacetylase 5, sequence (Q9UQL6 whole entry): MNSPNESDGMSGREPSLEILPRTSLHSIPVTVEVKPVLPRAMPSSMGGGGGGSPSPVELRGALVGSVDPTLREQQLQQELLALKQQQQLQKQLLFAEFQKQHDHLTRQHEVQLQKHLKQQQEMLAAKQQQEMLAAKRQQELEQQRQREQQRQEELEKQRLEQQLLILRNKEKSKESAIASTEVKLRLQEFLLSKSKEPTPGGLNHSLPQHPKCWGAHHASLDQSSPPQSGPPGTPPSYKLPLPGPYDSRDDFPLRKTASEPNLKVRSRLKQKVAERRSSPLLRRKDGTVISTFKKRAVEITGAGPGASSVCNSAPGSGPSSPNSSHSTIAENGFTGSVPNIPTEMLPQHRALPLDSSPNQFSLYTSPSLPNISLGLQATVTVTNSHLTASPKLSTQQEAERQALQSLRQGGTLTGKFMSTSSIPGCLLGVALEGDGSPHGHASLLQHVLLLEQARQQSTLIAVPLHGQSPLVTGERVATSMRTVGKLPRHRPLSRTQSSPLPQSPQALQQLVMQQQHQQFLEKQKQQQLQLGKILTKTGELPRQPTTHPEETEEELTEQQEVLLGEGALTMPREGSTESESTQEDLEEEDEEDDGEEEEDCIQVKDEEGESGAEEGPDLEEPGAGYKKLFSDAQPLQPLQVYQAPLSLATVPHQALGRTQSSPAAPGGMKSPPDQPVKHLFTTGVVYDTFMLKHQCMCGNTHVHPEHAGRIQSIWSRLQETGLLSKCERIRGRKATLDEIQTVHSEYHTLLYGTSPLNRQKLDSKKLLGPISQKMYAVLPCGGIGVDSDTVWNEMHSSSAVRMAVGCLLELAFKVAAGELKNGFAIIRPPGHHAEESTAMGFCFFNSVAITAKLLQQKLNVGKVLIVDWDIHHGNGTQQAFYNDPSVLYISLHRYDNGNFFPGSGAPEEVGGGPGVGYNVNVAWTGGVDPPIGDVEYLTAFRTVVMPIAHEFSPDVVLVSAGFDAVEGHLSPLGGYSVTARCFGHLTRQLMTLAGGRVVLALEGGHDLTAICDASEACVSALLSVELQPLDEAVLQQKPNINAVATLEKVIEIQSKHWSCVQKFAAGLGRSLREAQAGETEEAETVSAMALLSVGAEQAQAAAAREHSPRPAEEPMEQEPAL

In the case of `O=C(NC(c1ccccc1)c1ccccc1)c1cc(-c2cc3ccccc3o2)nc2ccccc12`, the EC1.5 [1] is reported as 0.49 µM, the EC50 [1] is reported as 5.49 µM and the ΔTm [2] is reported as 1.01 °C. For the same compound, the Activity (Bel-7402) was “Active”, the Activity (SW-620) was “Active” and the Activity (NCI-H526) was “Active”. The Activity (NCI-H1975) was “Active”, the inhibition (BXPC-3) was “Dose-dependent effect” and the Activity (PANC-1 [3]) was “Dose-dependent effect”. For the same compound, the inhibition at 10 µM (PANC-1 [4]) was 87.8%, the inhibition at 10 µM (ASPC1) was 55.4% and the Activity [5] was “Active”. The inhibition [6] was “Dose-dependent effect”, the inhibition [7] was “Dose-dependent effect” and the inhibition [8] was “Dose-dependent effect”. The inhibition in vivo at 150 mg/kg/day (PANC-1 [9]) was 90.2%, the Activity [10] was “Active” and the Vdss [11] was 1112.8 L/kg. The IC50 (Histone deacetylase 3) was > 200 µM, the IC50 (Histone deacetylase 5) was > 200 µM and the IC50 (Histone deacetylase 11) was > 200 µM. For the same compound, the Activity [12] was “Active”.
